Assay results published in ChEMBL document CHEMBL4196154, “Structure-Guided Design and Development of Potent and Selective Dual Bromodomain 4 (BRD4)/Polo-like Kinase 1 (PLK1) Inhibitors” (J Med Chem, 2018).
Calls of active or inactive are those of the source. The calls are words filed in the database; no cut-off is given here.

Key:
[1] = biological target: T1, Bromodomain-containing protein 4 (Homo sapiens, UniProt O60885); assay: Inhibition of BRD4-BD1 (unknown origin) incubated for 1 hr by AlphaScreen biotin-JQ1 competition assay
[2] = biological target: T2, Serine/threonine-protein kinase PLK1 (Homo sapiens, UniProt P53350); assay: Inhibition of human recombinant PLK1 by Z-Lyte assay
T2 sequence (P53350 whole entry): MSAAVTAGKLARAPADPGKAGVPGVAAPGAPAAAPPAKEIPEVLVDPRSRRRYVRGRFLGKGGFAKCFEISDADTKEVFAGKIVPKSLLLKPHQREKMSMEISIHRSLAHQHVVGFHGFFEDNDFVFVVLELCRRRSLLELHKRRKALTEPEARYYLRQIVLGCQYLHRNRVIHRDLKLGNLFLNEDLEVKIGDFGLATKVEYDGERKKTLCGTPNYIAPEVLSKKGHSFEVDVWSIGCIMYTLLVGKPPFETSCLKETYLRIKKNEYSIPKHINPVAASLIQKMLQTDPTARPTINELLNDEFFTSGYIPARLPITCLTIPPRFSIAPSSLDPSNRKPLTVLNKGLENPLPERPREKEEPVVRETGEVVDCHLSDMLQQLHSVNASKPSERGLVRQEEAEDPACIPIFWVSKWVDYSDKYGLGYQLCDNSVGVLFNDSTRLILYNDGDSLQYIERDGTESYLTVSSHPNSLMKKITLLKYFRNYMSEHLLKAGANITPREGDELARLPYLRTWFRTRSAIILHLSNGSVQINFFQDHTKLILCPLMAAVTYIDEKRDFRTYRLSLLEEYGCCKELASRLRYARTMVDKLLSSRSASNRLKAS

[3] = biological target: Bromodomain testis-specific protein (Homo sapiens, UniProt Q58F21); assay: Inhibition of BRDT-BD1 (unknown origin) incubated for 1 hr by AlphaScreen biotin-JQ1 competition assay
Procedure, shortened: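 BD protein at 40 nM, Ni-coated acceptor and streptavidin donor beads each 25 μg/mL. Buffer 50 mM HEPES, 150 mM NaCl, 0.1% BSA, 0.01% Tween20, pH 7.5. Compounds delivered in DMSO. Run under low light, read after 1 h at room temperature.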

[4] = test system: MOLM-13; assay: Induction of cell cycle arrest in human MOLM13 assessed as accumulation at G1/G2 phase at 1 uM incubated for 24 hrs by propidium iodide staining based flow cytometry; format: functional
Procedure, shortened: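 MOLM13 cells exposed to 1 μM compound for 24 h, then harvested, stained with propidium iodide and PI fluorescence measured on a flow cytometer for cell-cycle distribution.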

[5] = species: Homo sapiens; assay: Selectivity index, ratio of IC50 for inhibition of BRD4-BD1 (unknown origin) to IC50 for human recombinant PLK1
[6] = biological target: T1, Bromodomain-containing protein 4; assay: Inhibition of human BRD4-BD1 expressed in bacterial expression system assessed as remaining activity at 1 uM
Procedure, shortened: (§1)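 Single-concentration binding panel at 1 uM: BROMOscan (32 bromodomains) and KINOMEscan (468 kinases) competition-binding platforms. Reported as % of DMSO control.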

[7] = biological target: T2, Serine/threonine-protein kinase PLK1; assay: Inhibition of human PLK1 expressed in mammalian expression system assessed as remaining enzyme activity at 1 uM; procedure, shortened: as §1
[8] = biological target: Serine/threonine-protein kinase PLK2 (Homo sapiens) (UniProt Q9NYY3); assay: Inhibition of human PLK2 expressed in mammalian expression system assessed as remaining enzyme activity at 1 uM; procedure, shortened: as §1
Chain of Serine/threonine-protein kinase PLK2 (Homo sapiens) (Q9NYY3 whole entry, looked up): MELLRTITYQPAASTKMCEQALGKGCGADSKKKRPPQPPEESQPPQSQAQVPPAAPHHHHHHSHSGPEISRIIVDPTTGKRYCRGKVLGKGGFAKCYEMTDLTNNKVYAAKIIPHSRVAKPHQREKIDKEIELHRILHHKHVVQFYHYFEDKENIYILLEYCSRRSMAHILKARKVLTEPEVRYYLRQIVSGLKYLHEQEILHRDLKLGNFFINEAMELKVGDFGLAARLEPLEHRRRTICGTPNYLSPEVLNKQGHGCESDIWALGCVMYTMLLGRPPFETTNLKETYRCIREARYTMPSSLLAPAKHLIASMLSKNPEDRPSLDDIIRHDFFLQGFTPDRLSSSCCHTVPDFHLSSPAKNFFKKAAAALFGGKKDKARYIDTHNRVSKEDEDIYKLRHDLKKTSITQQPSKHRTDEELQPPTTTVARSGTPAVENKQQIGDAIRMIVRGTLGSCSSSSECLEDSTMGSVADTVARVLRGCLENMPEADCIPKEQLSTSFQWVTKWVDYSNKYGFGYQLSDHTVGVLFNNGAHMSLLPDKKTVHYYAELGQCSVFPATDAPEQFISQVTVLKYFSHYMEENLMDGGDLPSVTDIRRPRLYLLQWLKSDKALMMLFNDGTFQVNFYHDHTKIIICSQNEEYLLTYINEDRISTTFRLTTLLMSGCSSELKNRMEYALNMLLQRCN

[9] = biological target: Serine/threonine-protein kinase PLK3 (Homo sapiens) (UniProt Q9H4B4); assay: Inhibition of human PLK3 expressed in mammalian expression system assessed as remaining enzyme activity at 1 uM; procedure, shortened: as §1
Chain of Serine/threonine-protein kinase PLK3 (Homo sapiens) (Q9H4B4 whole entry, looked up): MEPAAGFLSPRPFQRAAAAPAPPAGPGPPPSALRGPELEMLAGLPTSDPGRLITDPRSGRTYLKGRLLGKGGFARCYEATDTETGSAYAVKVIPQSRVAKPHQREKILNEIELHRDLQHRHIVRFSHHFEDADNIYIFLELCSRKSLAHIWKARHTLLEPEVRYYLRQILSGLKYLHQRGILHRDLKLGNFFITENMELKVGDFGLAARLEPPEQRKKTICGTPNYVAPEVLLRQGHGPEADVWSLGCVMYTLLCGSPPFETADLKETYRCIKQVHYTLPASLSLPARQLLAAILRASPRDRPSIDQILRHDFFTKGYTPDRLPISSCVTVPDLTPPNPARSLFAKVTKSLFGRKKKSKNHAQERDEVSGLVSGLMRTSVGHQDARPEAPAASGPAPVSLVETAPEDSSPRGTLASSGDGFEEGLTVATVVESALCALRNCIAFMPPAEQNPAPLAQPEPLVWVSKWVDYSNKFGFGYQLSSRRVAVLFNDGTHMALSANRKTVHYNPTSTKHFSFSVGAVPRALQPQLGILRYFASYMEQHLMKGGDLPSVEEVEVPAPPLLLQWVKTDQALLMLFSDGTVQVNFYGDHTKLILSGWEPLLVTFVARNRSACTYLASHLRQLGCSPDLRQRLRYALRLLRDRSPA

SMILES | IC50 [1] [nM] | IC50 [2] [nM] | IC50 [3] [nM] | further results
C[C@@H]1C(=O)N(C)c2cnc(Nc3ccc(C(=O)NC4CCN(C)CC4)cc3OC3CCCC3)nc2N1C1CCCC1 | 28 | 40 | 102 | Activity [4]: Active
CC[C@@H]1C(=O)Nc2cnc(Nc3ccc(C(=O)NC4CCN(C)CC4)cc3OC)nc2N1C1CCCCC1 | > 10000 | 37.2 | – | Ratio IC50 [5]: > 250
CN1CCC(NC(=O)c2ccc(Nc3ncc4c(n3)N(C3CCCC3)CC(=O)N4C)c(OC3CCCC3)c2)CC1 | 690 | – | 3540 | –
CC[C@@H]1C(=O)N(C)c2cnc(Nc3ccc(C(=O)NC4CCN(C)CC4)cc3OC)nc2N1C(C)C | 186 | 4 | – | –
COc1cc(C(=O)NCCN(C)C)ccc1Nc1ncc2c(n1)N(C1CCCC1)[C@H](C)C(=O)N2C | 104 | 21 | 392 | –
COc1cc(C(=O)NC2CCN(C)CC2)ccc1Nc1ncc2c(n1)N(C(C)C)[C@H](C)C(=O)N2C | 421 | 25.2 | 978 | –
CCC[C@@H]1C(=O)N(C)c2cnc(Nc3ccc(C(=O)NC4CCN(C)CC4)cc3OC)nc2N1C1CCCC1 | 2580 | 9.9 | 8470 | Ratio IC50 [5]: > 250
COc1cc(C(=O)N2CCCCC2)ccc1Nc1ncc2c(n1)N(C1CCCC1)[C@H](C)C(=O)N2C | 94 | 95 | 369 | –
COc1cc(C(=O)NC2CCN(C)CC2)ccc1Nc1ncc2c(n1)N(C1CCOCC1)[C@H](CC(C)C)C(=O)N2C | > 50000 | 322 | > 50000 | –
COc1cc(C(=O)NC2CCN(C)CC2)ccc1Nc1ncc2c(n1)N(C1CCCC1)[C@@H](C)C(=O)N2C | 107 | 8.7 | 229 | –
COc1cc(C(=O)NC2CCN(C)CC2)ccc1Nc1ncc2c(n1)N(C(C)C)[C@H](CC(C)C)C(=O)N2C | 41900 | 218 | – | –
COc1cc(C(=O)NC2CCNCC2)ccc1Nc1ncc2c(n1)N(C1CCCC1)[C@H](C)C(=O)N2C | 109 | 9 | 560 | –

Now from value to molecule, other results behind:

IC50 [1] [nM] | IC50 [2] [nM] | IC50 [3] [nM] | SMILES | further results
6630 | 54.1 | 26000 | COc1cc(C(=O)NC2CCN(C)CC2)ccc1Nc1ncc2c(n1)N(C1CCCC1)CC(=O)N2C | –
650 | 4 | – | CC[C@@H]1C(=O)N(C)c2cnc(Nc3ccc(C(=O)NC4CCN(C)CC4)cc3OC)nc2N1C1CCCCC1 | –
310 | 8.6 | 750 | COc1cc(C(=O)NC2CCN(C)CC2)ccc1Nc1ncc2c(n1)N(C1CCCCC1)[C@H](C)C(=O)N2C | –
107 | 160 | 378 | COc1cc(C(=O)NC2CCCCC2)ccc1Nc1ncc2c(n1)N(C1CCCC1)[C@H](C)C(=O)N2C | –
59 | 127 | 245 | C[C@H]1C(=O)N(C)c2cnc(Nc3ccc(C(=O)NC4CCN(C)CC4)cc3OC3CCCC3)nc2N1C1CCCC1 | –
84 | 1.1 | 342 | COc1cc(C(=O)NC2CCN(C)CC2)ccc1Nc1ncc2c(n1)N(C1CCCC1)[C@H](C)C(=O)N2C | Activity [6]: 12%; Activity [7]: 0.3 to 0.5%; Activity [8]: 0.3 to 0.5%; Activity [9]: 0.3 to 0.5%
> 10000 | 2620 | – | CC[C@@H]1C(=O)Nc2cnc(Nc3ccc(C(=O)NC4CCN(C)CC4)cc3OC)nc2N1C(C)C | Ratio IC50 [5]: > 250
596 | 47 | 1950 | CCC[C@@H]1C(=O)N(C)c2cnc(Nc3ccc(C(=O)NC4CCN(C)CC4)cc3OC3CCCC3)nc2N1C1CCCC1 | –
183 | 27 | 558 | COc1cc(C(=O)NCCc2ccccc2)ccc1Nc1ncc2c(n1)N(C1CCCC1)[C@H](C)C(=O)N2C | –
253 | 457 | 933 | COC(=O)c1ccc(Nc2ncc3c(n2)N(C2CCCC2)[C@H](C)C(=O)N3C)c(OC2CCCC2)c1 | –
